Laboratory results taken from ChEMBL document CHEMBL4041484, “Semisynthesis and Structure-Activity Studies of Uncarinic Acid C Isolated from Uncaria rhynchophylla as a Specific Inhibitor of the Nucleation Phase in Amyloid β42 Aggregation” (J Nat Prod, 2016).
Activity calls are given as the source filed them. The rule behind the calls is not given here.

Tests used:
[1] = target: Amyloid-beta precursor protein (Homo sapiens) (UniProt P05067); test: Inhibition of Abeta42 (unknown origin) aggregation at early stage incubated for 8 hrs by Thioflavin-T fluorescence assay
Outline: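 Synthetic Aβ42 (250 μM stock in 0.1% NH4OH), final 25 μM, with compound at 50 μM final (5 mM ethanol stock) in PBS (50 mM sodium phosphate, 100 mM NaCl, pH 7.4), 37 °C for 8 h. An aliquot was mixed with 5.0 μM Th-T in 5.0 mM Gly-NaOH, pH 8.5, and read at ex 430/em 485 nm. Eight points were measured per time.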

[2] = Solubility of the compound in phosphate-buffered saline at pH 7.4 at 50 uM; type: physicochemical; conditions: buffer, pH 7.4, 50 µM
[3] = target: Amyloid-beta precursor protein (Homo sapiens) (UniProt P05067); test: Inhibition of HFIP pretreated Abeta42 (unknown origin) aggregation at nucleation phase assessed as time required for nucleation of Abeta42 at 50 uM by Thioflavin-T fluorescence assay
Outline: (§1)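 Aβ42 was held at 250 μM in HFIP for 30 min at room temperature, sonicated 5 min, dried under reduced pressure, then redissolved in 0.1% NH4OH. It was incubated at 25 μM with compound at 50 μM in PBS, pH 7.4, at 37 °C, sampled periodically over time. Th-T (5.0 μM, Gly-NaOH pH 8.5) fluorescence was read at ex 430/em 485 nm. Means ± SD, n = 8.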

[4] = target: Amyloid-beta precursor protein (Homo sapiens) (UniProt P05067); test: Inhibition of HFIP pretreated Abeta42 (unknown origin) aggregation at nucleation phase at 50 uM by Thioflavin-T fluorescence assay; outline: as §1
[5] = target: Amyloid-beta precursor protein (Homo sapiens) (UniProt P05067); test: Inhibition of HFIP pretreated Abeta42 (unknown origin) aggregation at elongation phase at 50 uM by Thioflavin-T fluorescence assay; outline: as §1
[6] = target: Amyloid-beta precursor protein (Homo sapiens) (UniProt P05067); test: Inhibition of HFIP pretreated Abeta42 (unknown origin) aggregation at nucleation phase assessed as time delay for Abeta42 aggregation velocity at 50 uM by sedimentation assay
Outline: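 HFIP-pretreated Aβ42 (25 μM) and compound (50 μM) were incubated in PBS, pH 7.4, at 37 °C over a time course. Samples were centrifuged at 15 000 rpm, 4 °C, 10 min. Supernatant Aβ42 was quantified by reversed-phase HPLC (ODS, 10–50% CH3CN in 0.1% NH4OH over 30 min, 1.0 mL/min, UV detection). Means ± SE, n = 2.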

Chain of Amyloid-beta precursor protein (Homo sapiens) (P05067 whole entry): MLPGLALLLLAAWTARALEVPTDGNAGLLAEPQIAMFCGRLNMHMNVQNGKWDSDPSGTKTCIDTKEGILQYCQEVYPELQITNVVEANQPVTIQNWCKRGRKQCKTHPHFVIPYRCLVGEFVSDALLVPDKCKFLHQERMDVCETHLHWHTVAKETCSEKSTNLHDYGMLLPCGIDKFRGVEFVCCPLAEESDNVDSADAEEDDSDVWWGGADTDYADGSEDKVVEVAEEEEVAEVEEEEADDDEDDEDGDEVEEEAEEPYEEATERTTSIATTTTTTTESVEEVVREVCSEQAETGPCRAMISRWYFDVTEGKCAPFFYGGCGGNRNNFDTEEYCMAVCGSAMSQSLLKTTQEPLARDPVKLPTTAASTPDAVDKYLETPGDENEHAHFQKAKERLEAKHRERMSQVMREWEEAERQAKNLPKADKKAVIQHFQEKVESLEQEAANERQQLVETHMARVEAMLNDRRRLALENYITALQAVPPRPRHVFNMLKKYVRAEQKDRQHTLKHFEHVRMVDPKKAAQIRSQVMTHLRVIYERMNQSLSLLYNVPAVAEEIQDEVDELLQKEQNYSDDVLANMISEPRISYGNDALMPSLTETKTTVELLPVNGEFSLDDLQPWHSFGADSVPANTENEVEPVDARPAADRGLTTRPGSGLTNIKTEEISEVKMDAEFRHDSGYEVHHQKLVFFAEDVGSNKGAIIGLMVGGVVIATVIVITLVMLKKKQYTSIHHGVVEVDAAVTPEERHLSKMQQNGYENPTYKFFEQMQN

Compound	inhibition [1]	solubility [2]	TIME [3] [h]	inhibition [4]	inhibition [5]	TIME [6] [h]
COc1cc(/C=C/C(=O)OC[C@@]23CC[C@@]4(C(=O)O)CCC(C)(C)C[C@H]4C2=CC[C@@H]2[C@@]4(C)CC[C@H](O)C(C)(C)[C@@H]4CC[C@]23C)ccc1O	Active	Soluble	10	–	–	–
COc1cc(/C=C\C(=O)OC[C@@]23CC[C@@]4(C(=O)O)CCC(C)(C)C[C@H]4C2=CC[C@@H]2[C@@]4(C)CC[C@H](O)C(C)(C)[C@@H]4CC[C@]23C)ccc1O	Active	Soluble	10	–	–	–
COc1cc(/C=C\C(=O)OC[C@@]23CC[C@@]4(C(=O)O)CC[C@@H](C)[C@H](C)[C@H]4C2=CC[C@@H]2[C@@]4(C)CC[C@H](O)C(C)(C)[C@@H]4CC[C@]23C)ccc1O	Active	Soluble	10	–	–	–
C[C@H]1[C@H](C)CC[C@]2(C(=O)O)CC[C@]3(C)C(=CC[C@@H]4[C@@]5(C)CC[C@H](O)C(C)(C)[C@@H]5CC[C@]43C)[C@H]12	–	–	–	inactive	inactive	–

Results, then the molecule that gave them:

inhibition [1]	solubility [2]	TIME [3] [h]	inhibition [4]	inhibition [5]	TIME [6] [h]	Compound
–	–	–	inactive	inactive	–	C[C@H]1[C@H](C)CC[C@]2(C(=O)O)CC[C@]3(CO)C(=CC[C@@H]4[C@@]5(C)CC[C@H](O)C(C)(C)[C@@H]5CC[C@]43C)[C@H]12
Active	Soluble	12	–	–	8	COc1cc(/C=C/C(=O)OC[C@@]23CC[C@@]4(C(=O)O)CC[C@@H](C)[C@H](C)[C@H]4C2=CC[C@@H]2[C@@]4(C)CC[C@H](O)C(C)(C)[C@@H]4CC[C@]23C)ccc1O
–	–	–	inactive	inactive	–	COc1cc(/C=C/C(=O)OC[C@@]23CC[C@@]4(CO)CC[C@@H](C)[C@H](C)[C@H]4C2=CC[C@@H]2[C@@]4(C)CC[C@H](O)C(C)(C)[C@@H]4CC[C@]23C)ccc1O
–	–	–	inactive	inactive	–	CC(=O)OC[C@@]12CC[C@@]3(C(=O)O)CC[C@@H](C)[C@H](C)[C@H]3C1=CC[C@@H]1[C@@]3(C)CC[C@H](O)C(C)(C)[C@@H]3CC[C@]12C
–	–	–	inactive	inactive	–	COC(=O)[C@]12CC[C@@H](C)[C@H](C)[C@H]1C1=CC[C@@H]3[C@@]4(C)CC[C@H](O)C(C)(C)[C@@H]4CC[C@@]3(C)[C@]1(COC(=O)/C=C/c1ccc(O)c(OC)c1)CC2
